For data set [1], the target named is T1, Amine oxidase [flavin-containing] A (Homo sapiens, UniProt P21397).
T1 sequence (P21397 whole entry): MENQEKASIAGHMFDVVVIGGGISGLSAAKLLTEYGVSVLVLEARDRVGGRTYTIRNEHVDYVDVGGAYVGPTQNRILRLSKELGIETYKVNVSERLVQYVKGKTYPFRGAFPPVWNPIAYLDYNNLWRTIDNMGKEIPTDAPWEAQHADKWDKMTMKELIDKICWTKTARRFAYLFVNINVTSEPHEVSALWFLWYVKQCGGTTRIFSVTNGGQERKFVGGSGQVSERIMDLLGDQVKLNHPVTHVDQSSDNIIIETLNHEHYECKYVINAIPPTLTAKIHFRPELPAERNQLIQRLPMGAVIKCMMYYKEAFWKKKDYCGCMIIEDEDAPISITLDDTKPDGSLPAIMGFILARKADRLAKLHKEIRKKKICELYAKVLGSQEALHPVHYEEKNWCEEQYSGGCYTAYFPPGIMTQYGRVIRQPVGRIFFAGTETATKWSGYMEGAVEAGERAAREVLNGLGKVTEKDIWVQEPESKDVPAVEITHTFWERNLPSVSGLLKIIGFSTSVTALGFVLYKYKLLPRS
The data set is described as follows: Inhibition of human recombinant MAO-A expressed in insect BT1-TN-5B1-4 cells assessed as production of hydrogen peroxide from p-tyramine at 100 uM up to 15 mins by amplex red-based fluorometric assay. The following applies: 0.25 h; for inhibition (INH): 100 µM. In short, it runs like this: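 Recombinant hMAO-A came from microsomes of baculovirus-infected BTI-TN-5B1-4 insect cells, at 1.1 μg protein. It was preincubated with the test drug in 0.05 M sodium phosphate, pH 7.4, for 15 min at 37 °C. The reaction was started with 200 μM Amplex Red, 1 U/mL HRP and 1 mM p-tyramine (final). H2O2-derived resorufin fluorescence (ex 545, em 590 nm) was read over 15 min. Enzyme-free background was subtracted against vehicle controls. 100 μM was the highest concentration tested.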

In data set [2] the target is T2, Amine oxidase [flavin-containing] B (Homo sapiens, UniProt P27338).
T2 sequence (P27338 whole entry): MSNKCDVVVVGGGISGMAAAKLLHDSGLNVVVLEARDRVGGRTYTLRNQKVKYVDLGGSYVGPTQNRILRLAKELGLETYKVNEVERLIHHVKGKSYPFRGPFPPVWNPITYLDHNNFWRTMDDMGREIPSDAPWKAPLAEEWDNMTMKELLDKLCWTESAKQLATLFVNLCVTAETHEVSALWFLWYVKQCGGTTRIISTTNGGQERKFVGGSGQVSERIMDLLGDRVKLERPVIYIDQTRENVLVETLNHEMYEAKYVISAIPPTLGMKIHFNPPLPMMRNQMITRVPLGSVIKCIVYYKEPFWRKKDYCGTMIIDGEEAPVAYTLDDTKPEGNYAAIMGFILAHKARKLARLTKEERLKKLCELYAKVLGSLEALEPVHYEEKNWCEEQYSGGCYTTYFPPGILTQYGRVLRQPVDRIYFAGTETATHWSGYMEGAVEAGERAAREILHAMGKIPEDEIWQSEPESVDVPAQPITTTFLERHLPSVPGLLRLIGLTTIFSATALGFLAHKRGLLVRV
The data set is described as follows: Inhibition of human recombinant MAO-B expressed in insect BT1-TN-5B1-4 cells assessed as production of hydrogen peroxide from p-tyramine up to 15 mins by amplex red-based fluorometric assay. It counts as cell-based.

The species named for another data set is Homo sapiens. The data set is described as follows: Selectivity index, ratio of IC50 for human recombinant MAO-A to IC50 for human recombinant MAO-B.
For data set [3], the target named is T2, Amine oxidase [flavin-containing] B. The data set is described as follows: Inhibition of human recombinant MAO-B expressed in insect BT1-TN-5B1-4 cells assessed as production of hydrogen peroxide from p-tyramine at 100 uM up to 15 mins by amplex red-based fluorometric assay. Conditions: 0.25 h; call rule not given here. In short, it runs like this: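 hMAO-B was used as microsomes from BTI-TN-5B1-4 insect cells infected with recombinant baculovirus, at 7.5 μg protein. It was preincubated for 15 min at 37 °C with the test drug in sodium phosphate buffer, 0.05 M, pH 7.4. The reaction was then started with final 200 μM Amplex Red, 1 U/mL horseradish peroxidase and 1 mM p-tyramine. Resorufin fluorescence (545/590 nm) was followed at 37 °C for 15 min, minus the no-enzyme background and relative to vehicle controls. The top concentration was 100 μM.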

Data set [4] addresses T1, Amine oxidase [flavin-containing] A. In words: Inhibition of human recombinant MAO-A expressed in insect BT1-TN-5B1-4 cells assessed as production of hydrogen peroxide from p-tyramine up to 15 mins by amplex red-based fluorometric assay.

Bounds are passed on as bounds.

The text below walks through data of ChEMBL document CHEMBL1833810, “Synthesis and study of a series of 3-arylcoumarins as potent and selective monoamine oxidase B inhibitors” (J Med Chem, 2011).

Consider `COc1cc(OC)c(Br)c(-c2cc3cc(C)ccc3oc2=O)c1`, for which the “inhibition (INH)” value in data set [1] is given as “Not Active”. In data set [2], the IC50 amounted to 54000 nM. For the same compound, the Ratio IC50 in the data set filed under Homo sapiens was above 1.9.
As for `Cc1ccc(-c2cc3cc(OC4CCCC4)ccc3oc2=O)cc1`, the “inhibition (INH)” value in data set [1] is “Not Active”. For the same compound, the IC50 in data set [2] is 14500 nM. Moreover, the Ratio IC50 in the data set listed under Homo sapiens was above 6.9.
Turning to `COc1ccc(-c2cc3cc(C)ccc3oc2=O)cc1`, the “inhibition (INH)” value in data set [1] is reported as “Not Active”. Also, the Ratio IC50 in the data set listed under Homo sapiens was above 7660.
Turning to `CC(=O)COc1cccc(-c2cc3cc(C)ccc3oc2=O)c1`, the inhibition at 100 µM in data set [1] came to 40%. In addition, the IC50 in data set [2] came to 180 nM. The Ratio IC50 in the data set listed under Homo sapiens was above 555.
As to `COc1ccccc1-c1cc2cc(C)ccc2oc1=O`, the “inhibition (INH)” value in data set [1] and in data set [3] was “Not Active” throughout.
`COc1ccc(-c2cc3cc(C)ccc3oc2=O)cc1Br`: the “inhibition (INH)” value in data set [1] is listed as “Not Active”. Moreover, the IC50 in data set [2] is 0.74 nM. The Ratio IC50 in the data set filed under Homo sapiens is above 136000.
With `Cc1ccc2oc(=O)c(-c3ccccc3)cc2c1`, the “inhibition (INH)” value in data set [1] is given as “Not Active”. Also, the Ratio IC50 in the data set listed under Homo sapiens was above 352.
The matching figures for `COc1cc(OC)cc(-c2cc3cc(C)ccc3oc2=O)c1`: “Not Active” and above 11100.
For `Cc1ccc2oc(=O)c(-c3ccccc3O)cc2c1`, the IC50 came out at 21600 nM in data set [4] and 120 nM in data set [2]. In addition, the Ratio IC50 in the data set filed under Homo sapiens is 180.
For `COc1cccc(-c2cc3cc(C)ccc3oc2=O)c1`, the “inhibition (INH)” value in data set [1] is “Not Active”. Also, in the data set listed under Homo sapiens, the Ratio IC50 is above 125000.
On to `COc1ccc2oc(=O)c(-c3cccc(C)c3)cc2c1`, for which the “inhibition (INH)” value in data set [1] is given as “Not Active”. For the same compound, in data set [2], the IC50 came out at 17.1 nM. The Ratio IC50 in the data set listed under Homo sapiens is above 5880.
The like results for `COc1cc(-c2cc3cc(C)ccc3oc2=O)ccc1Br` were, in that order, “Not Active”, 3.25 nM and above 31200.
On to `Cc1ccc2oc(=O)c(-c3ccc(O)cc3)cc2c1`, for which the “inhibition (INH)” value in data set [1] is on record as “Not Active”.
`COc1cc(-c2cc3cc(C)ccc3oc2=O)cc(OC)c1OC`: the “inhibition (INH)” value in data set [1] was “Not Active”. Also, in the data set filed under Homo sapiens, the Ratio IC50 is above 623.
Regarding `COc1cc(-c2cc3cc(C)ccc3oc2=O)c(Br)c(OC)c1OC`, the “inhibition (INH)” value in data set [1] and in data set [3] was “Not Active” in each case.
On to `Cc1ccc(-c2cc3cc(O)ccc3oc2=O)cc1`, for which the IC50 turned out to be 24900 nM in data set [4] and 67.1 nM in data set [2]. In addition, in the data set filed under Homo sapiens, the Ratio IC50 is 372.
For `CC(=O)COc1ccc2oc(=O)c(-c3ccc(C)cc3)cc2c1`, the “inhibition (INH)” value in data set [1] is given as “Not Active”. Besides, the half-maximal inhibitory concentration (IC50) in data set [2] was 5520 nM. Further, the Ratio IC50 in the data set filed under Homo sapiens was above 18.
With `Cc1ccc(-c2cc3cc(C)ccc3oc2=O)cc1`, the “inhibition (INH)” value in data set [1] is reported as “Not Active”.
On to `Cc1ccc2oc(=O)c(-c3cccc(O)c3)cc2c1`, for which the IC50 in data set [4] was found to be 35000 nM; in data set [2], 650 nM. Besides, the Ratio IC50 in the data set filed under Homo sapiens was 54.
Take `COc1ccc(-c2cc3cc(C)ccc3oc2=O)cc1OC`: the figures for the half-maximal inhibitory concentration (IC50) in data set [4] and in data set [2] were 25100 nM and 2.73 nM, respectively. For the same compound, the Ratio IC50 in the data set listed under Homo sapiens came out at 9210.
As for `COc1ccc2oc(=O)c(-c3ccc(C)cc3)cc2c1`, the “inhibition (INH)” value in data set [1] was “Not Active”. For the same compound, in data set [2], the IC50 was found to be 1.52 nM. The Ratio IC50 in the data set listed under Homo sapiens is above 6790.
On to `Cc1cccc(-c2cc3cc(C)ccc3oc2=O)c1`, for which the inhibition at 100 µM in data set [1] worked out at 40%. In addition, the IC50 in data set [2] was 15 nM. The Ratio IC50 in the data set listed under Homo sapiens is above 6670.

The IC50 is the midpoint of a concentration-inhibition curve. A word on the inhibition: it is how much of the control response was suppressed.
